Calls of active or inactive are those of the source. No cut-off for these calls is given here.
Experiments:
MIA PaCa-2 [1] = test: Antiproliferative activity against human MIA PaCa-2 cells assessed as sensitizing activity by measuring combination index at ED50 measured after 3 days in presence of ABT- 199 by Prestoblue assay; assay type: functional; settings: time 3 day
Outline: (§1)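 MiaPaCa2 cells were treated for 3 days with the CDK9 degrader and a Bcl2-family inhibitor (ABT-263, ABT-199 or WEHI-539), singly and combined. Viability was read by PrestoBlue. Combination index values were calculated with CalcuSyn at effective doses ED50, ED75 and ED90.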

MIA PaCa-2 [2] = test: Antiproliferative activity against human MIA PaCa-2 cells assessed as sensitizing activity by measuring combination index at ED90 measured after 3 days in presence of ABT- 263 by Prestoblue assay; assay type: functional; settings: time 3 day; outline: as §1
MIA PaCa-2 [3] = test: Antiproliferative activity against human MIA PaCa-2 cells assessed as sensitizing activity by measuring combination index at ED75 measured after 3 days in presence of ABT- 263 by Prestoblue assay; assay type: functional; settings: time 3 day; outline: as §1
MIA PaCa-2 [4] = test: Antiproliferative activity against human MIA PaCa-2 cells assessed as sensitizing activity by measuring combination index at ED50 measured after 3 days in presence of ABT- 263 by Prestoblue assay; assay type: functional; settings: time 3 day; outline: as §1
[5] = molecular target: T1, Protein cereblon/Cyclin-dependent kinase 9 (Homo sapiens, UniProt P50750+Q96SW2); test: Protac activity at CDK9/CRBN in human HEK293 cells assessed as degradation of CDK9 incubated for 24 hrs by Western blot analysis; assay type: cell-based
Outline: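 HEK293 cells were treated with increasing concentrations (0.01–10 μM) for 24 hr. Lysates were analysed by western blot for CDK9 degradation.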

[6] = molecular target: T1, Protein cereblon/Cyclin-dependent kinase 9; test: Protac activity at CDK9/CRBN in human HEK293 cells assessed as degradation of CDK9 at 1 uM incubated for 24 hrs by Western blot analysis relative to control; assay type: cell-based
Target sequence in this assay (P50750 whole entry, looked up): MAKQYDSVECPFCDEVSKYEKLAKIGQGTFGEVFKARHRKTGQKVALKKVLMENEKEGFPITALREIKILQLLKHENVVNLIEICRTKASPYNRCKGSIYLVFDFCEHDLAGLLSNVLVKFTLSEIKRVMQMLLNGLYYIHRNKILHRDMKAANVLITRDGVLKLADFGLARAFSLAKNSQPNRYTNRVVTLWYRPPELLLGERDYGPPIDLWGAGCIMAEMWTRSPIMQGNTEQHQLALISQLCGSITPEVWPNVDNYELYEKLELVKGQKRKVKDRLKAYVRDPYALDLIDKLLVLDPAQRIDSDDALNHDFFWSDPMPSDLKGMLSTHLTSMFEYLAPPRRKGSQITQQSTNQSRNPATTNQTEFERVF
Target sequence in this assay (Q96SW2 whole entry, looked up): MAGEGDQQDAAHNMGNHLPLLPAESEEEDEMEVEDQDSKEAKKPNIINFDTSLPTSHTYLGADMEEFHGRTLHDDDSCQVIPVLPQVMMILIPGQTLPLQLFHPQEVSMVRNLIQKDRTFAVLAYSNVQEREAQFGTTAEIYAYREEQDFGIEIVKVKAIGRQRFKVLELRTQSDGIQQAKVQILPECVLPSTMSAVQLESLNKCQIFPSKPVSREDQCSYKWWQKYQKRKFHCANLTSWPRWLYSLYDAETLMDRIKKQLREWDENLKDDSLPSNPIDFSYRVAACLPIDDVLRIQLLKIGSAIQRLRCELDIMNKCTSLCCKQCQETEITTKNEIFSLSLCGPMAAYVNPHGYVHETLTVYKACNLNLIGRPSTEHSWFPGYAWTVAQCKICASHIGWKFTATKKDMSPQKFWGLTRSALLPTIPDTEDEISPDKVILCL

[7] = molecular target: CDK9/Cyclin K (Homo sapiens) (UniProt P50750+O75909); test: Protac activity at Cyclin K/CRBN in human HEK293 cells assessed as degradation of cyclin K at 0.01 to 10 uM incubated for 24 hrs by Western blot analysis; assay type: cell-based; settings: dose 0.01-10 µM
[8] = molecular target: T2, Protein cereblon/Cyclin-dependent kinase 12 (Homo sapiens) (UniProt Q9NYV4+Q96SW2); test: Protac activity at CDK12/CRBN in human HEK293 cells assessed as degradation of CDK12 at 0.01 to 10 uM incubated for 24 hrs by Western blot analysis; assay type: cell-based; settings: dose 0.01-10 µM
[9] = molecular target: T3, Protein cereblon/Cyclin-dependent kinase 8 (Homo sapiens) (UniProt P49336+Q96SW2); test: Protac activity at CDK8/CRBN in human HEK293 cells assessed as degradation of CDK8 at 0.01 to 10 uM incubated for 24 hrs by Western blot analysis; assay type: cell-based; settings: dose 0.01-10 µM
[10] = molecular target: T4, Protein cereblon/Cyclin-dependent kinase 7 (Homo sapiens) (UniProt P50613+Q96SW2); test: Protac activity at CDK7/CRBN in human HEK293 cells assessed as degradation of CDK7 at 0.01 to 10 uM incubated for 24 hrs by Western blot analysis; assay type: cell-based; settings: dose 0.01-10 µM
[11] = molecular target: T5, Protein cereblon/Cyclin-dependent kinase 6 (Homo sapiens) (UniProt Q00534+Q96SW2); test: Protac activity at CDK6/CRBN in human HEK293 cells assessed as degradation of CDK6 at 0.01 to 10 uM incubated for 24 hrs by Western blot analysis; assay type: cell-based; settings: dose 0.01-10 µM
[12] = molecular target: T6, Protein cereblon/Cyclin-dependent kinase 5 (Homo sapiens) (UniProt Q00535+Q96SW2); test: Protac activity at CDK5/CRBN in human HEK293 cells assessed as degradation of CDK5 at 0.01 to 10 uM incubated for 24 hrs by Western blot analysis; assay type: cell-based; settings: dose 0.01-10 µM
[13] = molecular target: T7, Protein cereblon/Cyclin-dependent kinase 4 (Homo sapiens) (UniProt P11802+Q96SW2); test: Protac activity at CDK4/CRBN in human HEK293 cells assessed as degradation of CDK4 at 0.01 to 10 uM incubated for 24 hrs by Western blot analysis; assay type: cell-based; settings: dose 0.01-10 µM
[14] = molecular target: T8, Protein cereblon/Cyclin-dependent kinase 2 (Homo sapiens) (UniProt P24941+Q96SW2); test: Protac activity at CDK2/CRBN in human HEK293 cells assessed as degradation of CDK2 at 0.01 to 10 uM incubated for 24 hrs by Western blot analysis; assay type: cell-based; settings: dose 0.01-10 µM
[15] = molecular target: T9, Protein cereblon/Cyclin-dependent kinase 1 (Homo sapiens) (UniProt P06493+Q96SW2); test: Protac activity at CDK1/CRBN in human HEK293 cells assessed as degradation of CDK1 at 0.01 to 10 uM incubated for 24 hrs by Western blot analysis; assay type: cell-based; settings: dose 0.01-10 µM
[16] = molecular target: T1, Protein cereblon/Cyclin-dependent kinase 9; test: Protac activity at CDK9/CRBN in human HEK293 cells assessed as degradation of CDK9 at 1 uM measured up to 24 hrs by Western blot analysis; assay type: cell-based; settings: time hrs <=24
Outline: (§2)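 Time course in HEK293 cells at 1 μM degrader; lysates collected at indicated time points up to 24 h and probed by western blot for the various CDKs.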
Target sequence in this assay (P50750 whole entry, looked up): as the sequence (P50750 whole entry, looked up) above
Target sequence in this assay (Q96SW2 whole entry, looked up): as the sequence (Q96SW2 whole entry, looked up) above

[17] = molecular target: T2, Protein cereblon/Cyclin-dependent kinase 12 (Homo sapiens); test: Protac activity at CDK12/CRBN in human HEK293 cells assessed as degradation of CDK12 at 1 uM measured upto 24 hrs by Western blot analysis; assay type: cell-based; settings: time hrs <=24; outline: as §2
[18] = molecular target: T3, Protein cereblon/Cyclin-dependent kinase 8 (Homo sapiens); test: Protac activity at CDK8/CRBN in human HEK293 cells assessed as degradation of CDK8 at 1 uM measured upto 24 hrs by Western blot analysis; assay type: cell-based; settings: time hrs <=24; outline: as §2
[19] = molecular target: T4, Protein cereblon/Cyclin-dependent kinase 7 (Homo sapiens); test: Protac activity at CDK7/CRBN in human HEK293 cells assessed as degradation of CDK7 at 1 uM measured upto 24 hrs by Western blot analysis; assay type: cell-based; settings: time hrs <=24; outline: as §2
[20] = molecular target: T5, Protein cereblon/Cyclin-dependent kinase 6 (Homo sapiens); test: Protac activity at CDK6/CRBN in human HEK293 cells assessed as degradation of CDK6 at 1 uM measured upto 24 hrs by Western blot analysis; assay type: cell-based; settings: time hrs <=24; outline: as §2
[21] = molecular target: T6, Protein cereblon/Cyclin-dependent kinase 5 (Homo sapiens); test: Protac activity at CDK5/CRBN in human HEK293 cells assessed as degradation of CDK5 at 1 uM measured upto 24 hrs by Western blot analysis; assay type: cell-based; settings: time hrs <=24; outline: as §2
[22] = molecular target: T7, Protein cereblon/Cyclin-dependent kinase 4 (Homo sapiens); test: Protac activity at CDK4/CRBN in human HEK293 cells assessed as degradation of CDK4 at 1 uM measured upto 24 hrs by Western blot analysis; assay type: cell-based; settings: time hrs <=24; outline: as §2
[23] = molecular target: T8, Protein cereblon/Cyclin-dependent kinase 2 (Homo sapiens); test: Protac activity at CDK2/CRBN in human HEK293 cells assessed as degradation of CDK2 at 1 uM measured upto 24 hrs by Western blot analysis; assay type: cell-based; settings: time hrs <=24; outline: as §2
[24] = molecular target: T9, Protein cereblon/Cyclin-dependent kinase 1 (Homo sapiens); test: Protac activity at CDK1/CRBN in human HEK293 cells assessed as degradation of CDK1 at 1 uM measured upto 24 hrs by Western blot analysis; assay type: cell-based; settings: time hrs <=24; outline: as §2
[25] = molecular target: T10, Cyclin-dependent kinase 5 (Homo sapiens, UniProt Q00535); test: Inhibition of CDK5 (unknown origin)
[26] = molecular target: T11, Cyclin-dependent kinase 9 (Homo sapiens, UniProt P50750); test: Inhibition of CDK9 (unknown origin)
[27] = molecular target: T1, Protein cereblon/Cyclin-dependent kinase 9; test: Protac activity at CDK9/CRBN in human HEK293 cells assessed as degradation of CDK9 at 1 uM incubated for 24 hrs in presence of pomalidomide by Western blot analysis; assay type: cell-based
Outline: (§3)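 Competition in HEK293 cells: 10 μM pomalidomide (CRBN ligand) alone or combined with 1 μM degrader for 24 h; lysates analysed by western blot.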
Target sequence in this assay (P50750 whole entry, looked up): as the sequence (P50750 whole entry, looked up) above
Target sequence in this assay (Q96SW2 whole entry, looked up): as the sequence (Q96SW2 whole entry, looked up) above

[28] = molecular target: T4, Protein cereblon/Cyclin-dependent kinase 7 (Homo sapiens); test: Protac activity at CDK7/CRBN in human HEK293 cells assessed as degradation of CDK7 at 10 uM incubated for 24 hrs in presence of pomalidomide by Western blot analysis; assay type: cell-based; outline: as §3
[29] = molecular target: Cyclin-dependent kinase 7 (Homo sapiens) (UniProt P50613); test: Inhibition of CDK7 in human HEK293 cells assessed as reduction in CDK7 level at 10 uM incubated for 24 hrs in presence of flavopiridol by Western blot analysis; assay type: cell-based
[30] = molecular target: T1, Protein cereblon/Cyclin-dependent kinase 9; test: Protac activity at CDK9/CRBN in human HEK293 cells assessed as degradation of CDK9 at 1 uM incubated for 24 hrs in presence of MG132 by Western blot analysis; assay type: cell-based
Outline: (§4)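 HEK293 cells co-treated for 24 h with degrader and increasing concentrations of proteasome inhibitor MG132; lysates examined by western blot.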
Target sequence in this assay (P50750 whole entry, looked up): as the sequence (P50750 whole entry, looked up) above
Target sequence in this assay (Q96SW2 whole entry, looked up): as the sequence (Q96SW2 whole entry, looked up) above

[31] = molecular target: T9, Protein cereblon/Cyclin-dependent kinase 1 (Homo sapiens); test: Protac activity at CDK1/CRBN in human HEK293 cells assessed as degradation of CDK1 at 1 uM incubated for 24 hrs in presence of MG132 by Western blot analysis; assay type: cell-based; outline: as §4
[32] = molecular target: T2, Protein cereblon/Cyclin-dependent kinase 12 (Homo sapiens); test: Protac activity at CDK12/CRBN in human HEK293 cells assessed as degradation of CDK12 at 1 uM incubated for 24 hrs in presence of MG132 by Western blot analysis; assay type: cell-based; outline: as §4
MIA PaCa-2 [33] = test: Antiproliferative activity against human MIA PaCa-2 cells assessed as sensitizing activity by measuring combination index at ED75 measured after 3 days in presence of ABT- 199 by Prestoblue assay; assay type: functional; settings: time 3 day; outline: as §1
MIA PaCa-2 [34] = test: Antiproliferative activity against human MIA PaCa-2 cells assessed as sensitizing activity by measuring combination index at ED90 measured after 3 days in presence of ABT- 199 by Prestoblue assay; assay type: functional; settings: time 3 day; outline: as §1
MIA PaCa-2 [35] = test: Antiproliferative activity against human MIA PaCa-2 cells assessed as sensitizing activity by measuring combination index at ED50 measured after 3 days in presence of WEHI-539 by Prestoblue assay; assay type: functional; settings: time 3 day; outline: as §1
MIA PaCa-2 [36] = test: Antiproliferative activity against human MIA PaCa-2 cells assessed as sensitizing activity by measuring combination index at ED75 measured after 3 days in presence of WEHI-539 by Prestoblue assay; assay type: functional; settings: time 3 day; outline: as §1
MIA PaCa-2 [37] = test: Antiproliferative activity against human MIA PaCa-2 cells assessed as sensitizing activity by measuring combination index at ED90 measured after 3 days in presence of WEHI-539 by Prestoblue assay; assay type: functional; settings: time 3 day; outline: as §1
[38] = molecular target: T1, Protein cereblon/Cyclin-dependent kinase 9; test: Protac activity at CDK9/CRBN in human HEK293 cells assessed as degradation of CDK9 by Western blot analysis; assay type: cell-based; settings: TDE = time-dependent effect
Target sequence in this assay (P50750 whole entry, looked up): as the sequence (P50750 whole entry, looked up) above
Target sequence in this assay (Q96SW2 whole entry, looked up): as the sequence (Q96SW2 whole entry, looked up) above

[39] = molecular target: T1, Protein cereblon/Cyclin-dependent kinase 9; test: Protac activity at CDK9/CRBN in human MIA PaCa-2 cells assessed as degradation of CDK9; assay type: cell-based
Target sequence in this assay (P50750 whole entry, looked up): as the sequence (P50750 whole entry, looked up) above
Target sequence in this assay (Q96SW2 whole entry, looked up): as the sequence (Q96SW2 whole entry, looked up) above

[40] = molecular target: T1, Protein cereblon/Cyclin-dependent kinase 9; test: Protac activity at CDK9/CRBN in human SUIT-2 cells assessed as degradation of CDK9; assay type: cell-based
[41] = molecular target: T10, Cyclin-dependent kinase 5; test: Binding affinity to CDK5 (unknown origin)
[42] = molecular target: T11, Cyclin-dependent kinase 9; test: Binding affinity to CDK9 (unknown origin)
[43] = molecular target: T12, Cyclin-dependent kinase 2 (Homo sapiens, UniProt P24941)
[44] = molecular target: T12, Cyclin-dependent kinase 2; remark: listed apart in the source
[45] = molecular target: T11, Cyclin-dependent kinase 9; test: Inhibition of CDK9 in human HEK293 cells assessed as reduction in CDK9 level at 1 uM incubated for 8 hrs in presence of flavopiridol by Western blot analysis

T11 sequence (P50750 whole entry): as the sequence (P50750 whole entry, looked up) above
T2 sequence (Q96SW2 whole entry, looked up): as the sequence (Q96SW2 whole entry, looked up) above
T2 sequence (Q9NYV4 whole entry, looked up): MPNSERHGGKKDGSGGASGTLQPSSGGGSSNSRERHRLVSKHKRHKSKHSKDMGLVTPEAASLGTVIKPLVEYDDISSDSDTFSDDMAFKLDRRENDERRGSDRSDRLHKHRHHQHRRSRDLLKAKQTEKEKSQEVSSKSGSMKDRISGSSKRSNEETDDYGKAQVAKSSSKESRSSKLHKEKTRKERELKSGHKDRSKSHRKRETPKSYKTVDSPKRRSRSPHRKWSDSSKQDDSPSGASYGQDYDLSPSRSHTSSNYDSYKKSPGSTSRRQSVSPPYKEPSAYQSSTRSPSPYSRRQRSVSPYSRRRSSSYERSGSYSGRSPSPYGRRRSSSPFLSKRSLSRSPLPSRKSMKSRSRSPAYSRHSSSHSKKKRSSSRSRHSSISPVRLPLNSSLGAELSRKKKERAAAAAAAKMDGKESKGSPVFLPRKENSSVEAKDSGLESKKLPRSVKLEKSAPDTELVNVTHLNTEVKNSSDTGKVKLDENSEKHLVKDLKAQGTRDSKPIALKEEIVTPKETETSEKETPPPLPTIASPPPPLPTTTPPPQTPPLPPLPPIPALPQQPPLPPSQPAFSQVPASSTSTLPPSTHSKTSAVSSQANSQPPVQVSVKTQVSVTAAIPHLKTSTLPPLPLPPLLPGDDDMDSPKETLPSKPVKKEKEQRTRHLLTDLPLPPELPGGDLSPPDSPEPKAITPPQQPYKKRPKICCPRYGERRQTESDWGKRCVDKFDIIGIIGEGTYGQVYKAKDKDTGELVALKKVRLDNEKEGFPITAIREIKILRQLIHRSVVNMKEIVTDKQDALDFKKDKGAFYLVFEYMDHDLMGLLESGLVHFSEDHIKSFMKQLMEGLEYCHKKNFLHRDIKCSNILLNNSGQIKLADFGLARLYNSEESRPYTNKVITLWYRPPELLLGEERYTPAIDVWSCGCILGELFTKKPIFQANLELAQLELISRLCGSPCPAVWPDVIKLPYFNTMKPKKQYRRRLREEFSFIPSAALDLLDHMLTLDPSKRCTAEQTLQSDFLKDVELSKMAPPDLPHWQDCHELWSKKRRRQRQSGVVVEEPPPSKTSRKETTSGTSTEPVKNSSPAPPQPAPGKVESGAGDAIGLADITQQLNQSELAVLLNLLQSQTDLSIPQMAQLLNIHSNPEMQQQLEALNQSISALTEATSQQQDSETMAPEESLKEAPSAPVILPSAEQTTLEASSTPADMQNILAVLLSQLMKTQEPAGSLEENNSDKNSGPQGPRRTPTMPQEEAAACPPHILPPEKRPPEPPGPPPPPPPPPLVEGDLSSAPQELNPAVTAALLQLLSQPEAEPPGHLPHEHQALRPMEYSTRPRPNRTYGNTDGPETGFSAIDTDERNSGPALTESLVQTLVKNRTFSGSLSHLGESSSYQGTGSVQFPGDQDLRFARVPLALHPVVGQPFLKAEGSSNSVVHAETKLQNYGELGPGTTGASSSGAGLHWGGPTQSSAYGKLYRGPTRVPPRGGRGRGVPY
T9 sequence (P06493 whole entry, looked up): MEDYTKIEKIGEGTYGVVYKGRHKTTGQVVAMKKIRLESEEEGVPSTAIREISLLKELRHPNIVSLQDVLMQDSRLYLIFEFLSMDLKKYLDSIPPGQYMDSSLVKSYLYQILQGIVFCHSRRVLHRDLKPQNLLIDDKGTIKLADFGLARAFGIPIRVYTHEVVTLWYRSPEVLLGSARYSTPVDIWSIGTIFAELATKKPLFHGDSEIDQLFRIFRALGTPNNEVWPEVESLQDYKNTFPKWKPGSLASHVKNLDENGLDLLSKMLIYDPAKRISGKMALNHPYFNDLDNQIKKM
T9 sequence (Q96SW2 whole entry, looked up): as the sequence (Q96SW2 whole entry, looked up) above
T7 sequence (P11802 2-303 limits assumed): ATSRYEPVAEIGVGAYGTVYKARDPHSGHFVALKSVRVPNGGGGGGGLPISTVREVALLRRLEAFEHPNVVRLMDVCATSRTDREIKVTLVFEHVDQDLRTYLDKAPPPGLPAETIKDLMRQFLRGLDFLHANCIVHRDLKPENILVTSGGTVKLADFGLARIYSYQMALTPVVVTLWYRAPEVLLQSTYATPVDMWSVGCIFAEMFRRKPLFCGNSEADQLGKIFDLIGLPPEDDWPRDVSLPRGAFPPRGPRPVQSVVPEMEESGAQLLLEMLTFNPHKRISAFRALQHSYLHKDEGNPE
T7 sequence (Q96SW2 whole entry partner): as the sequence (Q96SW2 whole entry, looked up) above

Activity [5]: Dose-Dependent Effect | DC50 [5]: 158 nM | Activity [6]: 100% | Activity [7]: inactive | Activity [8]: inactive | Activity [9]: inactive | Activity [10]: inactive | Activity [11]: inactive | Activity [12]: inactive | Activity [13]: inactive | Activity [14]: inactive | Activity [15]: inactive | Activity [16]: Active | Activity [17]: inactive | Activity [18]: inactive | Activity [19]: inactive | Activity [20]: inactive | Activity [21]: inactive | Activity [22]: inactive | Activity [23]: inactive | Activity [24]: inactive | IC50 [25]: 7 nM | IC50 [26]: 530 nM | Activity [27]: inactive | Activity [28]: inactive | Activity [29]: inactive | Activity [30]: inactive | Activity [31]: inactive | Activity [32]: inactive | Activity [38]: Tde | Activity [39]: Active | Activity [40]: Active | Kd [41]: 815 nM | Kd [42]: 1050 nM | IC50 [43]: 155 nM | Kd [44]: 385 nM | Activity [45]: inactive
SMILES: O=C(CCCOc1ccc(CC(=O)Nc2cc(C3CCC3)[nH]n2)cc1)NCCCCNc1cccc2c1C(=O)N(C1CCC(=O)NC1=O)C2=O (stereo unspecified)
CI (MIA PaCa-2 [1]): 0.02 | CI (MIA PaCa-2 [2]): 0.1 | CI (MIA PaCa-2 [3]): 0.12 | CI (MIA PaCa-2 [4]): 0.16 | CI (MIA PaCa-2 [33]): 0.001 | CI (MIA PaCa-2 [34]): 0.001 | CI (MIA PaCa-2 [35]): 1 | CI (MIA PaCa-2 [36]): 0.6 | CI (MIA PaCa-2 [37]): 0.35
